# Activity calls are given as the source filed them.
# What was measured:
# [1] = target: T1, DNA topoisomerase 1 (Homo sapiens) (UniProt P11387); assay: Inhibition of human recombinant Top1 expressed in baculovirus-infected insect Sf9 cells using 3'-[32P]-end-labeled 117 bp DNA as substrate assessed as inhibition of DNA cleavage after 20 mins by PAGE analysis relative to 1 uM camptothecin
# T1 sequence (whole entry): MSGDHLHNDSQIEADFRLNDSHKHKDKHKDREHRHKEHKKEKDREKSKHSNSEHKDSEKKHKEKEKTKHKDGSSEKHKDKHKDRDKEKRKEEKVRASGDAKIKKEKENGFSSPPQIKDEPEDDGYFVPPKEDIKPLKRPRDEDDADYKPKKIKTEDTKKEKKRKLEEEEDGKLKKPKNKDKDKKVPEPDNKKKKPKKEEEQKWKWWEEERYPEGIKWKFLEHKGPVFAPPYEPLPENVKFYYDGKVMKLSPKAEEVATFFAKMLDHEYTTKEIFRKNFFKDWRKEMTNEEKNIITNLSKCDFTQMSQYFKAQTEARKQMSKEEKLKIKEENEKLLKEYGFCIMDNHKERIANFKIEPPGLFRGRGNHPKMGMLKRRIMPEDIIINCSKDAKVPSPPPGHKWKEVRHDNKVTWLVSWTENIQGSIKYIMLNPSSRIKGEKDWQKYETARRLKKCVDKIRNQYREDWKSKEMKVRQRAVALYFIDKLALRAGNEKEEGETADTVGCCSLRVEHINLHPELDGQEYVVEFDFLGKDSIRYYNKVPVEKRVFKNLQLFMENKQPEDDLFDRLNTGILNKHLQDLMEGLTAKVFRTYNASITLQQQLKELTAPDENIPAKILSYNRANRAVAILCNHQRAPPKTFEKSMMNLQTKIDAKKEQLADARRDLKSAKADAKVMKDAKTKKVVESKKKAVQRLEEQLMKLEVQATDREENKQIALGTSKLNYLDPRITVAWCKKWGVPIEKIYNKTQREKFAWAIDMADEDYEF
# Method in brief: (§1)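 About 2 nM 3′-[32P]-end-labeled 117-bp DNA (Klenow fill-in with [α32P]dGTP) incubated with recombinant Top1 and compound for 20 min at room temperature. Stopped with 0.5% SDS, run on 20% denaturing PAGE, read by phosphorimager. Cleavage bands scored visually against 1 μM camptothecin on a 0 to +++++ scale.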
# [2] = target: Tyrosyl-DNA phosphodiesterase 1 (Homo sapiens, UniProt Q9NUW8); assay: Inhibition of human recombinant TDP1 assessed as hydrolysis of N14Y to N14P after 15 mins by PAGE analysis
# SF-539 = assay: Cytotoxicity against human SF539 cells; format: functional
# Method in brief: (§2)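 NCI-60 screen (NCI-DTP): one-dose prescreen at 10 μM, then five concentrations from 100 μM to 10 nM for compounds passing the cutoff. GI50 (50% growth inhibition) interpolated from the five-dose data. Single determination.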
# SN12C = assay: Cytotoxicity against human SN12C cells; format: functional; method in brief: as §2
# [3] = Cytotoxicity against human UACC62 cells; format: functional; conditions: UACC-62; method in brief: as §2
# DU-145 = assay: Cytotoxicity against human DU145 cells; format: functional; method in brief: as §2
# MCF7 = assay: Cytotoxicity against human MCF7 cells; format: functional; method in brief: as §2
# [4] = Cytotoxicity against human OVCAR3 cells; format: functional; conditions: OVCAR-3; method in brief: as §2
# [5] = Cytotoxicity against human HCT116 cells; format: functional; conditions: HCT-116; method in brief: as §2
# [6] = target: T1, DNA topoisomerase 1 (Homo sapiens); assay: Inhibition of human recombinant Top1 expressed in baculovirus-infected insect Sf9 cells using 3'-[32P]-end-labeled 117 bp DNA as substrate assessed as inhibition of DNA cleavage after 20 mins by PAGE analysis; method in brief: as §1
# HOP-62 = assay: Cytotoxicity against human HOP62 cells; format: functional; method in brief: as §2
# [7] = target: T1, DNA topoisomerase 1 (Homo sapiens); assay: Poisoning activity at human recombinant Top1 expressed in baculovirus-infected insect Sf9 cells using 3'-[32P]-end-labeled 117 bp DNA as substrate assessed as trapping of enzyme cleavage complex at 0.005 to 100 uM measured after 20 mins by PAGE analysis; method in brief: as §1
# [8] = target: T1, DNA topoisomerase 1 (Homo sapiens); assay: Poisoning activity at human recombinant Top1 expressed in baculovirus-infected insect Sf9 cells using 3'-[32P]-end-labeled 117 bp DNA as substrate assessed as delay in reversal of drug-enzyme-DNA cleavage complex formation at 1 uM measured over 10 mins by PAGE analysis
# Tyrosyl-DNA phosphodiesterase 1, sequence (Q9NUW8 whole entry): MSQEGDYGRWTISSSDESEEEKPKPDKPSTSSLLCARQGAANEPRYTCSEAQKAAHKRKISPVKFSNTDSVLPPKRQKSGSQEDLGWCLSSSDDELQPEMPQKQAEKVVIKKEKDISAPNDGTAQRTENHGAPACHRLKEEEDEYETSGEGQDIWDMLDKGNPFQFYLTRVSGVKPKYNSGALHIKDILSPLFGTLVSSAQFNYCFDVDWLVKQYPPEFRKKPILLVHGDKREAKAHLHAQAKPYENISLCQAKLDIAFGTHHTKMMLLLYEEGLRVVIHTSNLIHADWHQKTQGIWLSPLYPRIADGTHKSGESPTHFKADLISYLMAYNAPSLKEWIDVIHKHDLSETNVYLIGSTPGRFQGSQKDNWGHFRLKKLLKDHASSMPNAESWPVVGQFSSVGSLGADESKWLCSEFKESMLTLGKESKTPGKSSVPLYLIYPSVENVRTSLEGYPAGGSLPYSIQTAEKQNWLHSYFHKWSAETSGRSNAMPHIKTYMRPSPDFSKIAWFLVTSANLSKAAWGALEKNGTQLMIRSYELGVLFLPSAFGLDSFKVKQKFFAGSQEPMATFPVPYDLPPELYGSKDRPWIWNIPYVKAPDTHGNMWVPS
Compound,inhibition [1],IC50 [2] [µM],GI50 (SF-539) [nM],GI50 (SN12C) [nM],GI50 [3] [nM],GI50 (DU-145) [nM],GI50 (MCF7) [nM],GI50 [4] [nM],GI50 [5] [nM],inhibition [6],GI50 (HOP-62) [nM],inhibition [2],Activity [7],Activity [8]
O=C1c2cccc(O)c2-c2c1c1ccc([N+](=O)[O-])cc1c(=O)n2CCCN1CCOCC1,50%,> 111,–,–,–,–,–,–,–,–,–,–,–,–
O=C1c2ccc(O)cc2-c2c1c1ccc([N+](=O)[O-])cc1c(=O)n2CCCn1ccnc1,75%,> 111,< 10,< 10,< 10,< 10,< 10,23,< 10,Dose-dependent effect,–,–,–,–
O=C1c2cc(O)ccc2-c2c1c1ccc([N+](=O)[O-])cc1c(=O)n2CCCn1ccnc1,75%,> 111,< 10,< 10,< 10,< 10,< 10,19,< 10,–,< 10,–,–,–
O=C1c2cccc(O)c2-c2c1c1ccc([N+](=O)[O-])cc1c(=O)n2CCCn1ccnc1,75%,> 111,–,–,–,–,–,–,–,–,–,–,–,–
COc1cc2c(cc1O)-c1c(c3ccc([N+](=O)[O-])cc3c(=O)n1CCCN1CCOCC1)C2=O,50%,> 111,130,63,39,110,35,720,–,–,79,–,–,–
COc1cc2c(cc1O)C(=O)c1c-2n(CCCN)c(=O)c2cc([N+](=O)[O-])ccc12,50%,–,< 10,< 10,< 10,< 10,< 10,27,< 10,–,< 10,Dose-dependent effect,–,–
O=C1c2c(O)cccc2-c2c1c1ccc([N+](=O)[O-])cc1c(=O)n2CCCn1ccnc1,75%,> 111,150,170,180,130,56,230,130,Dose-dependent effect,81,–,–,–
O=C1c2cc(O)ccc2-c2c1c1ccc([N+](=O)[O-])cc1c(=O)n2CCCBr,Active,–,< 10,< 10,< 10,< 10,< 10,23,< 10,–,–,–,Active,Active
O=C1c2ccc(O)cc2-c2c1c1ccc([N+](=O)[O-])cc1c(=O)n2CCCN1CCOCC1,Active,> 111,21,36,20,34,< 10,41,26,Dose-dependent effect,25,–,–,–
O=C1c2ccccc2-c2c1c1ccccc1c(=O)n2CCCNCCCNCCCn1c2c(c3ccccc3c1=O)C(=O)c1ccccc1-2,–,–,–,–,–,–,–,–,–,–,–,Dose-dependent effect,–,–
COc1cc2c(cc1O)-c1c(c3cc(OC)c(OC)cc3c(=O)n1CCCn1ccnc1)C2=O,–,> 111,–,–,–,–,–,–,–,–,–,–,–,–
O=C1c2c(O)cccc2-c2c1c1ccc([N+](=O)[O-])cc1c(=O)n2CCCN1CCOCC1,50%,> 111,200,–,390,–,64,29000,550,Dose-dependent effect,12000,–,–,–
NCCCn1c2c(c3ccc([N+](=O)[O-])cc3c1=O)C(=O)c1cc(O)ccc1-2,Active,–,30,46,41,52,26,220,78,–,56,–,–,–
COc1cc2c(cc1O)C(=O)c1c-2n(CCCN2CCOCC2)c(=O)c2cc(OC)c(OC)cc12,–,> 111,–,–,–,–,–,–,–,–,–,–,–,–
CC[C@@]1(O)C(=O)OCc2c1cc1n(c2=O)Cc2cc3ccccc3nc2-1,–,–,–,–,–,–,–,–,–,–,–,–,–,inactive
COc1cc2c(cc1O)C(=O)c1c-2n(CCCn2ccnc2)c(=O)c2cc([N+](=O)[O-])ccc12,20%,> 111,< 10,< 10,< 10,< 10,< 10,< 10,< 10,–,< 10,Dose-dependent effect,–,–
NCCCn1c2c(c3ccc([N+](=O)[O-])cc3c1=O)C(=O)c1c(O)cccc1-2,75%,–,1700,3400,2500,1200,250,2900,470,–,1900,–,–,–
O=C1c2cc(O)ccc2-c2c1c1ccc([N+](=O)[O-])cc1c(=O)n2CCCN1CCOCC1,Active,> 111,< 10,< 10,< 10,< 10,< 10,< 10,< 10,–,< 10,–,–,–
COc1cc2c(cc1O)C(=O)c1c-2n(CCCn2ccnc2)c(=O)c2cc(OC)c(OC)cc12,–,> 111,–,–,–,–,–,–,–,–,–,–,–,–
COc1cc2c(cc1O)-c1c(c3ccc([N+](=O)[O-])cc3c(=O)n1CCCn1ccnc1)C2=O,50%,–,49,51,–,51,20,320,71,–,85,–,–,–
COc1cc2c(cc1O)-c1c(c3ccc([N+](=O)[O-])cc3c(=O)n1CCCN)C2=O,50%,–,660,450,950,430,170,1700,150,–,470,Dose-dependent effect,–,–
NCCCn1c2c(c3ccc([N+](=O)[O-])cc3c1=O)C(=O)c1cccc(O)c1-2,50%,–,–,–,–,–,–,–,–,–,–,–,–,–
COc1cc2c(cc1O)C(=O)c1c-2n(CCCN2CCOCC2)c(=O)c2cc([N+](=O)[O-])ccc12,50%,> 111,< 10,< 10,< 10,< 10,< 10,–,< 10,–,< 10,Dose-dependent effect,–,–
NCCCn1c2c(c3ccc([N+](=O)[O-])cc3c1=O)C(=O)c1ccc(O)cc1-2,75%,–,210,–,–,350,120,270,220,–,–,–,–,–
